Data reported in ChEMBL document CHEMBL1132587, “Synthesis and serotonergic activity of 3-[2-(pyrrolidin-1-yl)ethyl]indoles: potent agonists for the h5-HT1D receptor with high selectivity over the h5-HT1B receptor” (J Med Chem, 1999).
Several values for one entry are separate records, joined by “and”; a condition that tells them apart may be missing. Equal entries are not always repeated.

What was measured:
[1] = target: T1, 5-hydroxytryptamine receptor 1B (Homo sapiens, UniProt P28222); assay: Displacement of [3H]5-HT binding from the cloned human 5-hydroxytryptamine 1B receptor stably expressed in CHO cells; type: cell-based
[2] = target: T2, 5-hydroxytryptamine receptor 1D (Homo sapiens, UniProt P28221); assay: Displacement of [3H]5-HT binding from the cloned human 5-hydroxytryptamine 1D receptor stably expressed in CHO cells; type: cell-based
[3] = target: T2, 5-hydroxytryptamine receptor 1D; assay: Stimulation of [35S]GTP-gamma-S, binding in CHO cells expressing the 5-hydroxytryptamine 1D receptor; type: functional, cell-based
[4] = target: T1, 5-hydroxytryptamine receptor 1B; assay: Affinity of compound towards 5-hydroxytryptamine 1B receptor was evaluated using radioligand binding technique
[5] = target: T2, 5-hydroxytryptamine receptor 1D; assay: Affinity of compound towards 5-hydroxytryptamine 1D receptor was evaluated using radioligand binding technique
[6] = target: T3, 5-hydroxytryptamine receptor 1A (Homo sapiens, UniProt P08908); assay: Affinity of compound towards 5-hydroxytryptamine 1A receptor was evaluated using radioligand binding technique
T3 sequence (P08908 whole entry): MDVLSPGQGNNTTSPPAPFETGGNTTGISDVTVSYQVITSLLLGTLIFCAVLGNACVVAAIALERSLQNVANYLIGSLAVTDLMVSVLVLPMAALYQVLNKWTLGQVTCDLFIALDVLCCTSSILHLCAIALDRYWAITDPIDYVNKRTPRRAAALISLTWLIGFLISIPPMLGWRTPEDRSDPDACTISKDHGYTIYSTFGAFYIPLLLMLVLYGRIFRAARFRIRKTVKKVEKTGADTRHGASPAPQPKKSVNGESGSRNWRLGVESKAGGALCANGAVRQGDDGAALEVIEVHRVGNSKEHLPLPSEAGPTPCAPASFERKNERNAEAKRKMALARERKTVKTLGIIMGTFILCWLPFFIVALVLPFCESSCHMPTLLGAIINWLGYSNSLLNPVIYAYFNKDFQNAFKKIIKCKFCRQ

[7] = target: 5-hydroxytryptamine receptor 2A (Rattus norvegicus) (UniProt P14842); assay: Affinity of compound towards rat 5-hydroxytryptamine 2A receptor was evaluated using radioligand binding technique
Rattus norvegicus [8] = assay: Hepatic portal vein plasma concentration after oral administration; type: functional, organism-based
In short: (§1)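 Fasted (≥12 h) rats, ~300 g, given 3 mg/kg orally in aqueous formulation (5 mL/kg); four rats per time point, isoflurane anaesthesia, hepatic portal vein blood at 0.5 or 2 h; plasma extracted (liquid-liquid or solid-phase) and analysed by reversed-phase HPLC with UV or fluorescence detection.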

Rattus norvegicus [9] = assay: Hepatic portal vein plasma concentration after administration; type: functional, organism-based; in short: as §1

T1 sequence (P28222 whole entry): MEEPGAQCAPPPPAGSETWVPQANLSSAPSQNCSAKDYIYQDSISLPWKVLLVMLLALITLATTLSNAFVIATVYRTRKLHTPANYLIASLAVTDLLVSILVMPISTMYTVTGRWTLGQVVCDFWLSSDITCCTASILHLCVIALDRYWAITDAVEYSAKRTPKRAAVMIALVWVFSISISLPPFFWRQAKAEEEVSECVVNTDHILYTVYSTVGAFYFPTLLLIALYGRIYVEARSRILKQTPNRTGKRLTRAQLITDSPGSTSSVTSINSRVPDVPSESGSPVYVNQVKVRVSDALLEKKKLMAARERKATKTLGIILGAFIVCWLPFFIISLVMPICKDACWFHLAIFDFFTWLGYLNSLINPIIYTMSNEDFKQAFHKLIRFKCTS
T2 sequence (P28221 whole entry): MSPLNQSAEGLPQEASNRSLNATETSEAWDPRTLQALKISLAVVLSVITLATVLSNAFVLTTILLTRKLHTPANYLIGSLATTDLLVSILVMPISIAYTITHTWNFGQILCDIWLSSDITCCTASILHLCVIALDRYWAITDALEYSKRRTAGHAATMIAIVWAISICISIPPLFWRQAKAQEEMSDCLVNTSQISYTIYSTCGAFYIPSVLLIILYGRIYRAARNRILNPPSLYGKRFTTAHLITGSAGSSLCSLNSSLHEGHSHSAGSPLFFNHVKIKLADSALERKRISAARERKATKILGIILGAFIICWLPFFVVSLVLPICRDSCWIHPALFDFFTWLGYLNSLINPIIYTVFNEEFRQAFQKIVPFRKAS
Sequence of 5-hydroxytryptamine receptor 2A (Rattus norvegicus) (P14842 whole entry, looked up): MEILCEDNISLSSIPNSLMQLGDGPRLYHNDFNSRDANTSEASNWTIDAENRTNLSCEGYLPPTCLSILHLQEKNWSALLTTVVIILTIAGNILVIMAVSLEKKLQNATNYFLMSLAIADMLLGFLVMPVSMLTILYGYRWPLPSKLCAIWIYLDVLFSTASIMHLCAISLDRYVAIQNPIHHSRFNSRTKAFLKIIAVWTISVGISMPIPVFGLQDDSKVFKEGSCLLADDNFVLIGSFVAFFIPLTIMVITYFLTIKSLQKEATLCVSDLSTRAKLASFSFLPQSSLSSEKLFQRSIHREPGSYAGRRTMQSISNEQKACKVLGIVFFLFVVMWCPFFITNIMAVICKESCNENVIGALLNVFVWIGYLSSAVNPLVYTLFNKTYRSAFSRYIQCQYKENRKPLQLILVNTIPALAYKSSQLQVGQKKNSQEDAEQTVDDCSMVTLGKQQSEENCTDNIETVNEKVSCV

c1cc2[nH]cc(CCN3CCC3)c2cc1-n1cnnc1
IC50 [1]: 4.4 nM
IC50 [2]: 1.1 nM

C[C@@H](c1ccccc1)N(C)C[C@@H]1CCN(CCc2c[nH]c3ccc(Cn4cncn4)cc23)C1
EC50 [3]: 4.5 nM
IC50 [1]: 87 nM
IC50 [2]: 0.7 nM

c1cc(CNC[C@@H]2CCN(CCc3c[nH]c4ccc(-n5cnnc5)cc34)C2)co1
EC50 [3]: 1.3 nM
IC50 [1]: 12 nM
IC50 [2]: 0.45 nM

c1ccc(NC[C@@H]2CCN(CCc3c[nH]c4ccc(-n5cnnc5)cc34)C2)cc1
IC50 [1]: 87 nM
IC50 [2]: 9.1 nM

CNS(=O)(=O)Cc1ccc2[nH]cc(CCN3CC[C@@H](CNCc4ccccc4)C3)c2c1
EC50 [3]: 3.5 nM
IC50 [4]: 62 nM
IC50 [5]: 1.1 nM
IC50 [6]: 41 nM
IC50 [1]: 62 nM
IC50 [2]: 1.1 nM
IC50 [7]: 5800 nM

CN(Cc1ccccc1)C[C@@H]1CCN(CCCc2c[nH]c3ccc(-n4cnnc4)cc23)C1
IC50 [1]: 59 nM
IC50 [2]: 4.2 nM

c1ccc(CCNC[C@@H]2CCN(CCc3c[nH]c4ccc(-n5cnnc5)cc34)C2)cc1
EC50 [3]: 6.2 nM
IC50 [1]: 125 nM
IC50 [2]: 2.6 nM

CC(=O)N(Cc1ccccc1)C[C@@H]1CCN(CCc2c[nH]c3ccc(-n4cnnc4)cc23)C1
IC50 [1]: 11 nM
IC50 [2]: 1.1 nM

C[C@H](NC[C@@H]1CCN(CCc2c[nH]c3ccc(C[C@H]4COC(=O)N4)cc23)C1)c1ccccc1
EC50 [3]: 0.5 nM
IC50 [4]: 50 nM
IC50 [5]: 0.3 nM
IC50 [6]: 8.7 nM
IC50 [1]: 49 nM
IC50 [2]: 0.3 nM
IC50 [7]: 2200 nM

c1ccc(COC[C@@H]2CCCN2CCc2c[nH]c3ccc(-n4cnnc4)cc23)cc1
IC50 [1]: 2.7 nM
IC50 [2]: 0.81 nM

CN(Cc1ccccc1)[C@@H]1CCN(CCc2c[nH]c3ccc(-n4cnnc4)cc23)C1
IC50 [2]: 37 nM

CC(=O)Nc1ccc(CNC[C@@H]2CCN(CCc3c[nH]c4ccc(-n5cnnc5)cc34)C2)cc1
EC50 [3]: 10 nM
IC50 [1]: 165 nM
IC50 [2]: 12 nM

c1cc2[nH]cc(CCN3CCCC3)c2cc1-n1cnnc1
EC50 [3]: 2.3 nM
IC50 [1]: 28 nM
IC50 [2]: 3.1 nM

c1ccc(CNC[C@H]2CCN(CCc3c[nH]c4ccc(-n5cnnc5)cc34)C2)cc1
IC50 [1]: 47 nM

CN(Cc1ccccc1)C[C@@H]1CCN(CCc2c[nH]c3ccc(C[C@H]4COC(=O)N4C)cc23)C1
EC50 [3]: 3.2 nM
IC50 [1]: 69 nM
IC50 [2]: 1.7 nM

c1ccc(CNC[C@@H]2CCN(CCc3c[nH]c4ccc(Cn5cncn5)cc34)C2)cc1
EC50 [3]: 4.9 nM
Plasma concentration (Rattus norvegicus [8]): < 25 ng/mL and 55 ng/mL
IC50 [1]: 260 nM
IC50 [2]: 3.2 nM

c1cc(CNC[C@@H]2CCN(CCc3c[nH]c4ccc(-n5cnnc5)cc34)C2)ccn1
EC50 [3]: 9.5 nM
IC50 [1]: 110 nM
IC50 [2]: 8.5 nM

O=C1N[C@@H](Cc2ccc3[nH]cc(CCN4CC[C@@H](CNCc5ccccc5)C4)c3c2)CO1
EC50 [3]: 1.7 nM
Plasma concentration (Rattus norvegicus [9]): < 2 ng/mL and 4 ng/mL
IC50 [4]: 49 nM
IC50 [5]: 0.35 nM
IC50 [6]: 17 nM
IC50 [1]: 49 nM
IC50 [2]: 0.35 nM
IC50 [7]: 3000 nM

C=CCNC[C@@H]1CCN(CCc2c[nH]c3ccc(-n4cnnc4)cc23)C1
IC50 [1]: 325 nM
IC50 [2]: 17 nM

CN(Cc1ccccc1)C[C@@H]1CCN(CCc2c[nH]c3ccc(Cn4cncn4)cc23)C1
EC50 [3]: 11 nM
Plasma concentration (Rattus norvegicus [8]): 39 ng/mL and 114 ng/mL
IC50 [1]: 575 nM
IC50 [2]: 7.7 nM

C[C@H](NC[C@@H]1CCN(CCc2c[nH]c3ccc(-n4cnnc4)cc23)C1)c1ccccc1
EC50 [3]: 0.63 nM
IC50 [1]: 41 nM
IC50 [2]: 0.45 nM

C[C@H](NC[C@@H]1CCN(CCc2c[nH]c3ccc(Cn4cncn4)cc23)C1)c1ccccc1
EC50 [3]: 3 nM
IC50 [1]: 305 nM
IC50 [2]: 2.5 nM

c1coc(CNC[C@@H]2CCN(CCc3c[nH]c4ccc(-n5cnnc5)cc34)C2)c1
EC50 [3]: 2.8 nM
IC50 [1]: 20 nM
IC50 [2]: 1.5 nM

c1cncc(CNC[C@@H]2CCN(CCc3c[nH]c4ccc(-n5cnnc5)cc34)C2)c1
IC50 [1]: 62 nM
IC50 [2]: 3.8 nM

c1ccc(COC[C@@H]2CCN(CCCc3c[nH]c4ccc(-n5cnnc5)cc34)C2)cc1
IC50 [1]: 33 nM
IC50 [2]: 2.1 nM

c1ccc(CNC[C@@H]2CCN(CCc3c[nH]c4ccc(-n5cnnc5)cc34)C2)nc1
IC50 [1]: 48 nM
IC50 [2]: 3.6 nM

OC[C@@H]1CCN(CCc2c[nH]c3ccc(-n4cnnc4)cc23)C1
IC50 [1]: 93 nM
IC50 [2]: 26 nM

CN(Cc1ccccc1)C[C@@H]1CCN(CCc2c[nH]c3ccc(-n4cnnc4)cc23)C1
EC50 [3]: 1.5 nM
IC50 [1]: 32 nM

O[C@@H]1CCN(CCc2c[nH]c3ccc(-n4cnnc4)cc23)C1
EC50 [3]: 7.8 nM
IC50 [1]: 93 nM
IC50 [2]: 9 nM

c1ccc(COC[C@H]2CCCN2CCc2c[nH]c3ccc(-n4cnnc4)cc23)cc1
IC50 [1]: 575 nM
IC50 [2]: 95 nM

c1ccc(CNC[C@@H]2CCN(CCc3c[nH]c4ccc(-n5cnnc5)cc34)C2)cc1
EC50 [3]: 0.8 nM
IC50 [6]: 5.4 nM
Plasma concentration (Rattus norvegicus [8]): < 5 ng/mL

CN(C)CCc1c[nH]c2ccc(-n3cnnc3)cc12
EC50 [3]: 0.4 nM
IC50 [1]: 1.3 nM

C[C@@H](NC[C@@H]1CCN(CCc2c[nH]c3ccc(-n4cnnc4)cc23)C1)c1ccccc1
EC50 [3]: 2.1 nM
IC50 [1]: 74 nM
IC50 [2]: 0.72 nM

CN(Cc1ccccc1)C[C@@H]1CCCN1CCc1c[nH]c2ccc(-n3cnnc3)cc12
EC50 [3]: 3 nM
IC50 [1]: 15 nM
IC50 [2]: 0.8 nM

c1ccc(CO[C@H]2CCN(CCc3c[nH]c4ccc(-n5cnnc5)cc34)C2)cc1
EC50 [3]: 31 nM
IC50 [1]: 275 nM
IC50 [2]: 20 nM

CC(C)(NC[C@@H]1CCN(CCc2c[nH]c3ccc(-n4cnnc4)cc23)C1)c1ccccc1
EC50 [3]: 0.3 nM
IC50 [1]: 39 nM
IC50 [2]: 1 nM

c1ccc(COC[C@@H]2CCN(CCc3c[nH]c4ccc(-n5cnnc5)cc34)C2)cc1
IC50 [1]: 85 nM
